Bioassay records as filed in PubChem BioAssay.
UPR XBP1 act = activators of adaptive XBP1 UPR arm, primary screen, cell-based, CHO-XBP1 luciferase reporter, luminescence, uHTS | IRE1-XBP1 UPR activation; percent of tunicamycin response, DMSO as zero | activation, % at 20 µM | 0.33% of 330,000 active | AID 463104, 2010;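 active means versus positive control, 20 µM dose yields 30% or more activation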;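 further: 100% = tunicamycin at 10 µg/mL and 0% = DMSO only wells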
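Material: CHO-XBP1 cells stably carrying IRE1-XBP1-driven luciferase reporter | Medium: F12 with 10% serum | Compound dosing: 20 µM single concentration, DMSO 1% | Incubation: Overnight seeding at 37 °C, 6 h compound treatment at 37 °C | Detection: Steady-Glo luminescence read | Read-out basis: % activation of reporter signal versus tunicamycin and DMSO controls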
UPR CHOP act = activators of apoptotic CHOP UPR arm, primary screen, cell-based, CHO-CHOP luciferase reporter, luminescence, uHTS. UPR activation; percent of tunicamycin response over DMSO baseline. activation, % at 10 µM. AID 449763, 2010. 0.34% of 330,000 active;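 active means at 10 µM dose, activation of 40% or more, normalized to positive control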;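 further: 100% = tunicamycin at 10 µg/mL and 0% = DMSO alone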
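Assay system: CHO-CHOP cells, stable luciferase reporter of PERK-eIF2a-CHOP signalling / Buffer or medium: F12 plus 10% serum / Compound dosing: one dose, 10 µM in 0.5% DMSO / Times: 6 h compound treatment, 37 °C / Technique: luciferase luminescence / Read-out: % reporter activation, DMSO baseline versus tunicamycin full activation / Benchmarks: tunicamycin and DMSO controls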
CHOP inh = inhibitors of CHOP promoter induction, primary screen, cell-based, unfolded protein response, luciferase reporter; inhibition, % at 10 µM; CHO-K1 CHOP-promoter luciferase, tunicamycin-induced, 15-18 h; 3.8% of 220,000 active;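 active means compounds that reduced the stress-induced luciferase reporter signal by more than about 70% of percent inhibition, limit read from the data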;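 further: 0% = tunicamycin plus vehicle and 100% = wells without tunicamycin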
UCH37 DUB inh = inhibitors of human UCH37 deubiquitinase, primary screen, biochemical, Ub-AMC cleavage, fluorescence; purified proteasome/UCH37; inhibition, % (concentration not given with the values); 0.33% of 330,000 active;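 active means mean inhibition over replicate wells above about 20%, limit read from the data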;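 further: 0% = compound-free wells with enzyme and 100% = wells lacking proteasome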
Target sequence (Q9Y5K5 whole entry, looked up): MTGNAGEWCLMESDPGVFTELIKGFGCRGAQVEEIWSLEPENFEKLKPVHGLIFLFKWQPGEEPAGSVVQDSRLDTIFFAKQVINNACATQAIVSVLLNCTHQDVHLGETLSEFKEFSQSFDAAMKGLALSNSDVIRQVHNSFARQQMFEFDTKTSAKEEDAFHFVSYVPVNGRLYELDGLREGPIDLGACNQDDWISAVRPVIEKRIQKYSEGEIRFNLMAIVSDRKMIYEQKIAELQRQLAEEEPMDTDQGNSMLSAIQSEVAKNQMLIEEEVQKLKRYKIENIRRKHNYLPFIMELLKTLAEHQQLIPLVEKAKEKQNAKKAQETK
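Material: Human UCH37 enzyme supplied as purified proteasome complex | Schedule: 30 min preincubation with enzyme, 25 min cleavage at room temperature | Detection: AMC fluorescence 355/460 nm | Measure: % inhibition of Ub-AMC cleavage fluorescence | Controls: Wells without proteasome as full block, compound-free enzyme plus substrate as uninhibited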
CTSL1 counter = Fasciola hepatica cathepsin L1 inhibitors, primary screen, counter-screen for PFM18AAP inhibitor project, biochemical, QFRET, fluorogenic peptide substrate; recombinant F. hepatica cathepsin L1, Z-Leu-Arg-MCA fluorescence; inhibition, % at 5.96 µM; 0.49% of 300,000 active;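 active means inhibition above the mean of all tested compounds plus 3 SD, set per screening campaign, cut at about 17% in these data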;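 further: 0% = plate median of test compound wells and 100% = 1 µM Z-Phe-Ala-diazomethylketone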
UCH37 confirm = retest of human UCH37 deubiquitinase inhibitors, confirmation, biochemical, Ub-AMC cleavage rate, fluorescence; Proteasome-bound UCH37; inhibition, % at 20 µM; 27% of 480 active; AID 624100, 2012; shares compounds with UCH37 DUB inh;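 active means average inhibition over replicates above about 50%, so the earlier screening hit is confirmed, limit read from the data; inactive means the rest, counted as false positives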;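 further: based on cleavage rate fitted by regression over a 30 min kinetic read; 0% = proteasome plus Ub-AMC and 100% = Ub-AMC without proteasome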
The depositor's hits bear a star; x = no result given. Many of the other results were omitted from the sample, so hits are more common in it than they were.

SMILES | UPR XBP1 act | UPR CHOP act | CHOP inh | UCH37 DUB inh | CTSL1 counter | UCH37 confirm
Cc1ccc(NC(=O)COC(=O)c2ccc([N+](=O)[O-])s2)c(C)c1 | -4 | -1 | 7 | 31* | 28* | 20
Oc1ccc(CNc2ccccc2)c2cccnc12 | 2 | 1 | -99 | 0 | 1 | x
Cc1cc(Cl)ccc1OCC(=O)NN=C1CC2C=CCC12 (stereo unspecified) | x | x | x | 4 | x | x
O=C1Cc2ccccc2C(=O)N1CCc1ccccc1 | 6 | 3 | -13 | 62* | 67* | 10
CCN(CC)S(=O)(=O)c1ccc(NN=Cc2ccc(O)cc2)nc1 | x | x | x | -12 | x | x
Cc1ccc(C(=O)NN=Cc2cc(Br)c(Br)o2)cn1 | x | x | x | 28* | x | 13
NC(=O)COC(=O)c1ccc(Cl)c(S(=O)(=O)N(Cc2ccccc2)c2ccc(Cl)cc2)c1 | -1 | -2 | 85* | 39* | 1 | -37
O=C(NC1(O)C(=O)c2ccccc2C1=O)c1c(Cl)cccc1Cl | 1 | -2 | -9 | 80* | 54* | 52*
COCCn1c(SCC(=O)Nc2ccc(OC)cc2)nc2c(oc3ccccc32)c1=O | 21 | 3 | 48 | 4 | -5 | x
CC(=O)N(C1=C(N)C(=O)c2ccccc2C1=O)C(C)C | -3 | 0 | -4 | 26* | 1 | 20
Cc1ccc(C)c(-n2nnnc2SCC(=O)NCCC2=CCCCC2)c1 | -3 | 0 | 86* | 59* | 0 | 47
Cc1[nH]n(-c2ccccc2)c(=O)c1C(C[N+](=O)[O-])c1ccc(Br)cc1 (stereo unspecified) | -3 | -2 | 17 | 29* | -1 | -21
CS/C(N)=N/N=Cc1ccc([N+](=O)[O-])cc1 | x | x | x | 11 | x | x
O=C(Cn1cnc([N+](=O)[O-])n1)NN=Cc1cccc(Cl)c1 | x | x | x | 2 | x | x
CCC(=O)N(C1=C(NC(C)C)C(=O)c2ccccc2C1=O)C(C)C | -3 | -1 | 19 | 46* | 0 | 22
CC(NC(=O)COC(=O)c1ccc([N+](=O)[O-])s1)c1ccccc1 (stereo unspecified) | -2 | 2 | 10 | 33* | 33* | 12
Cc1ccc(NN=Cc2ccc3c(c2)OCCO3)cc1Cl | x | x | x | -2 | x | x
Cc1ccc(N2C(=O)[C@@H]3[C@H](C2=O)C2c4ccccc4C=CN2[C@@H]3C(=O)c2ccco2)c(C)c1 (stereo partly specified) | -5 | 3 | x | 28* | 35* | 3
CC(=O)NC(c1ccccc1)c1cc(Cl)c2cccnc2c1O (stereo unspecified) | 1 | 0 | x | 3 | 0 | x
O=C(NCc1ccccc1)c1ccc(N2CCC3(CC2)CC(c2ccccc2)=NO3)c([N+](=O)[O-])c1 | -2 | 0 | x | 47* | -1 | 3
O=C(c1ccco1)[C@@H]1[C@@H]2C(=O)N(c3ccccc3)C(=O)[C@@H]2C2c3ccccc3C=CN21 (stereo partly specified) | -2 | 0 | x | 64* | 28* | 5
O=C(NN=Cc1cccnc1)c1cccs1 | x | x | x | -2 | x | x
CC(C)(C)c1cc[n+](C2=C([O-])c3ccccc3C(=O)/C2=N\S(=O)(=O)c2cccs2)cc1 | -8 | 5 | 81* | 50* | 24* | 58*
O=C(NC1(O)C(=O)c2ccccc2C1=O)c1ccccc1 | 2 | -3 | -18 | 84* | 64* | 74*
CCOC(=O)C1=C(COC(=O)c2ccc([N+](=O)[O-])s2)NC(=O)NC1C (stereo unspecified) | 10 | 18 | x | 83* | x | 27
SMILES | UPR XBP1 act | UPR CHOP act | CHOP inh | UCH37 DUB inh | CTSL1 counter | UCH37 confirm
COc1cc(OC)c2c(c1)C(=O)c1cc(OC)cc(OC)c1C2=O | 8 | 2 | 2 | 43* | 1 | 31
OC(CNCCc1ccccc1)COc1ccc(OCC(O)CNCCc2ccccc2)cc1 (stereo unspecified) | 4 | 4 | -21 | 5 | -1 | x
CCCCCC(=O)NN=Cc1ccccc1[N+](=O)[O-] | x | x | x | 0 | x | x
CON=Cc1ccc(N2CCN(C(=O)c3cccc(Cl)c3)CC2)c([N+](=O)[O-])c1 | x | x | x | 5 | x | x
O=C(O)c1ccccc1NS(=O)(=O)c1cccc(C(F)(F)F)c1 | 1 | 0 | 1 | 1 | 2 | x
CCOC(=O)c1c(C)oc2ccc(O)c(CN3CCCCC3)c12 | -2 | -2 | 1 | 1 | 0 | x
S=c1[nH]nc(-c2ccco2)n1N=Cc1c(Cl)cccc1Cl | x | x | x | 6 | x | x
CCOc1ccc(Cl)cc1C=NNC(=O)CNC(=O)c1ccccc1 | x | x | x | -6 | x | x
CCCOc1ccc(/C(O)=C2/C(=O)C(=O)N(CCN(C)C)C2c2ccc(O)c(OC)c2)cc1 (stereo unspecified) | x | x | 28 | 22* | x | -6
CN1C(=O)/C(=C/C=C2/CCCN2C)N(C)C1=S | 0 | 2 | -26 | 34* | 8 | 29
Cc1ccc(C)c(S(=O)(=O)NN=Cc2cccnc2)c1 | x | x | x | 5 | x | x
Oc1ccc2ccccc2c1N=Nc1ccccc1F | -1 | 4 | -2 | 2 | 2 | x
CC(C)NC(=O)/C(C#N)=C\c1ccc(N(C)C)o1 | 1 | 2 | -12 | 37* | 5 | 36
CC(=O)C1=C(C)OC2(O)c3ccccc3C(=O)C12O (stereo unspecified) | 0 | 2 | 4 | 77* | 51* | 71*
O=C1CN(C(=O)COC(=O)c2ccc([N+](=O)[O-])s2)c2ccccc2N1 | 4 | 4 | x | 76* | x | 8
CC(=NNC(=O)CNc1cccc(C(F)(F)F)c1)c1cccc(Br)c1 | x | x | x | 2 | x | x
CC(=NNC(=O)c1ccco1)c1cccc(NC(=O)c2ccc(C)s2)c1 | x | x | x | 3 | x | x
COc1cccc(OC)c1C(=O)Nc1nc2ccc(S(C)(=O)=O)cc2s1 | -2 | 0 | 3 | 0 | 3 | x
CCC(C)(C)c1ccc(OCCCC[n+]2ccc(C)cc2)c(C(C)(C)CC)c1 | 19 | 0 | 76* | 27* | 8 | 21
CCOC(=O)C1=C(C)OC2(O)c3ccccc3C(=O)C12O (stereo unspecified) | -2 | 2 | -1 | 79* | 59* | 72*
CN(Cc1ccccc1)C(=O)c1cccc(NC(=O)Cc2ccc([N+](=O)[O-])cc2)c1 | -1 | 0 | x | 41* | x | 9
